According to ChEMBL document CHEMBL2380225, “Chalcones, inhibitors for topoisomerase I and cathepsin B and L, as potential anti-cancer agents” (Bioorg Med Chem Lett, 2013):

Key:
[1] = molecular target: T1, DNA topoisomerase 1 (Homo sapiens) (UniProt P11387); assay: Inhibition of human topoisomerase 1 at 20 uM relative to control
T1 sequence (whole entry): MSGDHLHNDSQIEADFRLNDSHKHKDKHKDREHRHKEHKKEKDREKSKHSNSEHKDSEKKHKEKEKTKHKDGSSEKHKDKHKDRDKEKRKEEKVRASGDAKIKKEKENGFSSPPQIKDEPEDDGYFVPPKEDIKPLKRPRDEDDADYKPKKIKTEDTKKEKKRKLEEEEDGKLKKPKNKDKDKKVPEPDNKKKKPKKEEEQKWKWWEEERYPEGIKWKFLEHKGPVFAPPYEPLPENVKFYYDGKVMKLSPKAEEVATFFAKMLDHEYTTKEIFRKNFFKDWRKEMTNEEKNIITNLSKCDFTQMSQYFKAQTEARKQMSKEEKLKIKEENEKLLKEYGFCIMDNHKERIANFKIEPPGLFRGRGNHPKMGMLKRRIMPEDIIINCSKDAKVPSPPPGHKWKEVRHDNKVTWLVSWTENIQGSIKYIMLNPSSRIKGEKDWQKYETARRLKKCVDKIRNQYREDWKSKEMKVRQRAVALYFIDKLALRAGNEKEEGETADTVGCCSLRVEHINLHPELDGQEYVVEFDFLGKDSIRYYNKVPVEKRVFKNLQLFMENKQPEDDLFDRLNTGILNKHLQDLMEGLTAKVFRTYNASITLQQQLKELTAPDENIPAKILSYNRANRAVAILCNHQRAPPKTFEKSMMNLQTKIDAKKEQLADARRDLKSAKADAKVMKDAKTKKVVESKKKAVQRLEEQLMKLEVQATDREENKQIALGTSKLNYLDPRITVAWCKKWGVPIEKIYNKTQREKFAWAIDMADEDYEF
Method in brief: (§1)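 Supercoiled DNA relaxation assay with human topoisomerase I or II (Topogen). Compounds were tested at final 100 and 20 μM. Percent inhibition was derived from the inhibition ratio by image analysis and expressed as the mean of triplicate experiments.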

[2] = molecular target: DNA topoisomerase 2-alpha (Homo sapiens) (UniProt P11388); assay: Inhibition of human topoisomerase 2 at 100 uM relative to control; method in brief: as §1
Chain of DNA topoisomerase 2-alpha (Homo sapiens) (P11388 whole entry): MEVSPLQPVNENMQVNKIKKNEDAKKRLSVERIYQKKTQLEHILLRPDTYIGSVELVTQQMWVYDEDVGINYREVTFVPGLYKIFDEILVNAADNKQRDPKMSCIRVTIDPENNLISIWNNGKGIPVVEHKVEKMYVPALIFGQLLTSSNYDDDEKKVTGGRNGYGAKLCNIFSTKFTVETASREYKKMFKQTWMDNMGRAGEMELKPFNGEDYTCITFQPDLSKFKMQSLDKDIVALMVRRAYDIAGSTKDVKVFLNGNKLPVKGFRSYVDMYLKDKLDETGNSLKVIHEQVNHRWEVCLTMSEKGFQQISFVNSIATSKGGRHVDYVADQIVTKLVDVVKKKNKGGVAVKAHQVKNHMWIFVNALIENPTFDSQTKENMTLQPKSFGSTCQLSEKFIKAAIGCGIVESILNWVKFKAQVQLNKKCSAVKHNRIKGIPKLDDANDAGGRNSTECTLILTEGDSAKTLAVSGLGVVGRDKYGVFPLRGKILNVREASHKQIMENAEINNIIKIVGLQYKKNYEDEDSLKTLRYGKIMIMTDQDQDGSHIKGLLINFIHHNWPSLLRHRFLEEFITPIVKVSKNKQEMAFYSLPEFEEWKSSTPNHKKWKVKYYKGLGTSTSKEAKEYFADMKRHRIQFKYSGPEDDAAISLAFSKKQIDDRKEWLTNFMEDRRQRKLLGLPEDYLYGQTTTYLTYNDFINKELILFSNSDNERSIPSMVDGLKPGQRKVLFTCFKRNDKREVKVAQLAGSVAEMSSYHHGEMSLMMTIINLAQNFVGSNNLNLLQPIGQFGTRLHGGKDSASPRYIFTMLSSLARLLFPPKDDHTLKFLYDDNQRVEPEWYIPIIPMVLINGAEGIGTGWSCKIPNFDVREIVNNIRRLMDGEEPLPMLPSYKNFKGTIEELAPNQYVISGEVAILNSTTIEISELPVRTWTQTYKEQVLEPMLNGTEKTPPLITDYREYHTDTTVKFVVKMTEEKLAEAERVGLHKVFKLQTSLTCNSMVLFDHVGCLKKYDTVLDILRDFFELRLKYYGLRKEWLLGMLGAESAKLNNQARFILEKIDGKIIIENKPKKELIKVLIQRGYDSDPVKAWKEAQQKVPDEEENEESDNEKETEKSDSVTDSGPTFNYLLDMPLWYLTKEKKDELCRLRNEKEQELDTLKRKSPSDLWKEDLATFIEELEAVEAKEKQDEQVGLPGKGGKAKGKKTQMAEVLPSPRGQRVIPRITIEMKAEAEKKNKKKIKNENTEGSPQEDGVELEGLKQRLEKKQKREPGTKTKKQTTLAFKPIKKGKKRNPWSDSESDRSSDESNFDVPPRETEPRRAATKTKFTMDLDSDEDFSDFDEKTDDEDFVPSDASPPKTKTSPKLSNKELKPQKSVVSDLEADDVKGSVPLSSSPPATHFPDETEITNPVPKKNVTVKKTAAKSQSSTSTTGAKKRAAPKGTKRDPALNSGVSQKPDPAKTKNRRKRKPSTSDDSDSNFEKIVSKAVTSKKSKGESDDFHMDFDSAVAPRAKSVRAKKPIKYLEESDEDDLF

[3] = molecular target: Cathepsin B (Homo sapiens, UniProt P07858); assay: Inhibition of cathepsin B (unknown origin) using RR-AMC as substrate after 30 mins by fluorescence assay
[4] = molecular target: T1, DNA topoisomerase 1 (Homo sapiens); assay: Inhibition of human topoisomerase 1 at 100 uM relative to control; method in brief: as §1
[5] = molecular target: Procathepsin L (Homo sapiens, UniProt P07711); assay: Inhibition of cathepsin L (unknown origin) using Z-FR-AMC as substrate after 30 mins by fluorescence assay
Chain of Procathepsin L (P07711 whole entry): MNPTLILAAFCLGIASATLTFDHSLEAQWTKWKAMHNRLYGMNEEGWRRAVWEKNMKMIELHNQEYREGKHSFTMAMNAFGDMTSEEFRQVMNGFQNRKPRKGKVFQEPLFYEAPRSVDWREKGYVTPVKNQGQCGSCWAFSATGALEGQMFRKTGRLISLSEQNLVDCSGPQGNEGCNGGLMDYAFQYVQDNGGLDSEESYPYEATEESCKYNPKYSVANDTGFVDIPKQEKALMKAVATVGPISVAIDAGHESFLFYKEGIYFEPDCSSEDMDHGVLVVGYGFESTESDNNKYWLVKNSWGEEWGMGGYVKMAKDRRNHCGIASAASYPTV
Method in brief: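 Calbiochem cathepsin L (4 nM) was reductively pre-activated for 30 min at 37 °C in 0.1 M NaOAc-HCl, 1 mM EDTA, 0.1% β-mercaptoethanol, pH 5.5. Reaction started with compound plus 20 μM Z-FR-AMC and ran 30 min at room temperature. Fluorescence read at 360 nm excitation / 450 nm emission. IC50 is the mean ± SD of triplicate runs.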

[6] = tested on: T47D; assay: Cytotoxicity against human T47D cells by MTT assay; format: functional, cell-based
Method in brief: (§2)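 MTT viability assay on T47D (breast ductal carcinoma) and SNU638 (gastric cancer) human cell lines. IC50 reported as mean ± SD of three separate experiments, each run in triplicate.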

[7] = tested on: SNU-638; assay: Cytotoxicity against human SNU638 cells by MTT assay; format: functional, cell-based; method in brief: as §2
[8] = molecular target: DNA topoisomerase 2-alpha (Homo sapiens) (UniProt P11388); assay: Inhibition of human topoisomerase 2 at 20 uM relative to control; method in brief: as §1

Row | SMILES | inhibition [1] [%] | inhibition [2] [%] | IC50 [3] [µM] | inhibition [4] [%] | IC50 [5] [µM] | inhibition [8] [%] | IC50 [6] [µM] | IC50 [7] [µM]
1 | COc1ccc(C(=O)/C=C/c2ccc(OC)c(Br)c2)c(O)c1 | 3.8 | 1 | > 100 | 5 | 45.3 |  |  | 
2 | COc1ccc(/C=C/C(=O)c2ccco2)cc1Br | 8.8 | 24.7 | > 100 | 92 | > 100 | 0 | 10.9 | 4.29
3 | COc1cc(O)ccc1/C=C/C(=O)c1ccc(O)cc1 [ECHINATIN] | 2.1 | 1.6 | 57.7 | 88.9 | 30.3 |  | 12.1 | 10.4
4 | COc1cc([C@@H]2c3cc4c(cc3[C@@H](O[C@@H]3O[C@@H]5CO[C@@H](C)O[C@H]5[C@H](O)[C@H]3O)[C@H]3COC(=O)[C@H]23)OCO4)cc(OC)c1O [ETOPOSIDE] |  |  |  |  |  |  | 4.98 | 2.57
5 | COc1cc(O)ccc1/C=C/C(=O)c1ccc(NC(C)=O)cc1 | 17.3 | 0 | 46.8 | 100 | 39.3 |  | 12.3 | 17.4
6 | O=C(/C=C/c1ccc(N2CCCC2)cc1)c1ccc([N+](=O)[O-])cc1 | 77.6 | 96.1 | 29 | 91.1 | 9.42 | 15.3 | 21.3 | > 25
7 | O=C(/C=C/c1ccc(N2CCCC2)cc1)c1ccc(O)cc1 | 60 | 96.8 | 1.81 | 74.7 | 3.15 | 19.1 | 1.37 | 0.62
8 | COc1cccc2c1C(=O)c1c(O)c3c(c(O)c1C2=O)C[C@@](O)(C(=O)CO)C[C@@H]3O[C@H]1C[C@H](N)[C@H](O)[C@H](C)O1 [DOXORUBICIN] |  |  |  |  |  |  | 2.91 | 0.84
9 | COc1ccc(/C=C/C(=O)c2cccs2)cc1Br | 2.1 | 5.8 | > 100 | 74.4 | > 100 |  | 21.9 | 16.6
10 | CC[C@@]1(O)C(=O)OCc2c1cc1n(c2=O)Cc2cc3ccccc3nc2-1 [CAMPTOTHECIN] |  |  |  |  |  |  | 0.07 | 0.28
11 | O=C(/C=C/c1ccc(N2CCCC2)cc1)c1ccc(F)cc1 | 73.1 | 0 | 54.3 | 90.6 | 56.5 |  | > 25 | > 25
12 | O=C(/C=C/c1ccc(N2CCCC2)cc1)c1ccc(O)cc1O | 64.4 | 0 | 28.7 | 87.1 | 4.72 |  | 6.99 | 5.77

Further lines, with some results ahead:

Row | inhibition [1] [%] | inhibition [2] [%] | IC50 [3] [µM] | inhibition [4] [%] | IC50 [5] [µM] | inhibition [8] [%] | SMILES | IC50 [6] [µM] | IC50 [7] [µM]
13 | 61.6 | 0 | > 100 | 86.1 | 91.2 |  | COc1cc(O)ccc1C(=O)/C=C/c1ccc(F)cc1 | > 25 | > 25
14 | 8.2 | 2.4 | > 100 | 73.2 | 67.5 |  | COc1ccc(/C=C/C(=O)c2ccc(O)cc2O)cc1Br | 1.05 | 2.89
15 | 9.5 | 0.7 | 95.1 | 95.8 | 73.2 |  | COc1cc(O)ccc1/C=C/C(=O)c1ccc(F)cc1 | 8.51 | 6.3
16 | 56.7 | 42.2 | > 100 | 80.2 | > 100 | 12.6 | O=C(/C=C/c1ccc(F)cc1)c1ccc(O)cc1O | 8.31 | 9.43
17 | 18 | 0 | > 100 | 50.9 | > 100 |  | O=C(/C=C/c1ccc(F)cc1)c1ccc(O)cc1 | 13.8 | 5.54
18 | 20.1 | 48.7 | > 100 | 76.5 | > 100 | 0 | COc1ccc(/C=C/C(=O)c2ccc(F)cc2)cc1Br | > 25 | > 25
19 |  | 0 | 76.5 | 0.8 | 32.9 |  | COc1cc(O)ccc1/C=C/C(=O)c1ccc(N)cc1 |  | 
20 | 60 | 0 | > 100 | 81.2 | 98.7 |  | COc1ccc(C(=O)/C=C/c2ccc(F)cc2)c(O)c1 | 21.9 | 18.4
21 | 6.6 | 1.2 | > 100 | 24.8 | 29.8 |  | COc1ccc(/C=C/C(=O)c2ccc(O)cc2)cc1Br |  | 
